Test results: ChEMBL document CHEMBL5096220, “Selective Inhibition of the Periodontal Pathogen Porphyromonas gingivalis by Third-Generation Zafirlukast Derivatives” (J Med Chem, 2022)
The source made the active and inactive calls. No cut-off for these calls is given here.

Tests used:
[1] = Hemolytic activity in mouse RBC at 27 microg/ml incubated for 1 hr; assay type: toxicity, cell-based, Erythrocyte; conditions: mouse red blood cells (erythrocytes), at 27 µg/mL, read-out: Activity
[2] = test system: Porphyromonas gingivalis; experiment: Bactericidal activity against Porphyromonas gingivalis ATCC 33277 assessed as reduction in colony formation at 100 uM measured 24 hrs […] relative to control; assay type: functional; set-up: scale not given: the % may be the effect or the level left; conditions: in the assay text read “CFU assay” for “safranin staining”
In short: (§1)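 P. gingivalis ATCC 33277 (10^8/well) was grown anaerobically in supplemented BHI and treated 24 h at 1, 10 or 100 μM in DMSO. Cultures were diluted 1:400 and plated on blood agar; colonies were counted after 5 days anaerobic incubation. % inhibition was based on CFUs/mL vs medium-only cultures, three independent replicates. Controls: tetracycline 2.81 μM, DMSO.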

[3] = test system: HepG2; experiment: Cytotoxicity against human HepG2 cells assessed as cell survival rate at upto 31.3 to 62.6 microg/ml measured after 24 hrs by resazurin dye based analysis relative to control; assay type: functional; conditions: dose 31.3-62.6 µg/ml, at 31.3 to 62.6 µg/mL
In short: (§2)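 HEK-293 and HepG2 cells were maintained in DMEM with 10% FBS and 1% Pen/Strep at 37 °C, 5% CO2. Compounds were tested over 0–62.6 μg/mL. Survival values above 100% were normalized to 100%.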

[4] = test system: Porphyromonas gingivalis; experiment: Antibacterial activity against Porphyromonas gingivalis ATCC 33277 assessed as growth inhibition at 100 uM measured after 30 mins by WST-1 assay relative to control; assay type: functional; set-up: scale not given: the % may be the effect or the level left
In short: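 P. gingivalis ATCC 33277 (10^8 cells/well) was grown to log phase in supplemented BHI under anaerobic conditions and incubated 24 h with treatments. WST-1 A405 was read 30 min after reagent addition. Growth inhibition was calculated relative to medium-only cultures, six independent replicates per condition.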

[5] = test system: Porphyromonas gingivalis; experiment: Bactericidal activity against Porphyromonas gingivalis ATCC 33277 assessed as reduction in colony formation at 10 uM measured 24 hrs by safranin staining relative to control; assay type: functional; set-up: scale not given: the % may be the effect or the level left; conditions: in the assay text read “CFU assay” for “safranin staining”; in short: as §1
[6] = test system: Porphyromonas gingivalis; experiment: Antibiofilm activity against Porphyromonas gingivalis ATCC 33277 assessed as inhibition of biofilm at 25 uM measured after 48 hrs by safranin staining relative to control; assay type: functional; set-up: scale not given: the % may be the effect or the level left
In short: (§3)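 Biofilm formation: P. gingivalis ATCC 33277 (10^8 cells/well) was grown in supplemented BHI under anaerobic conditions with gentle shaking, exposed to 10, 25, 50 or 100 μM for 48 h. Biomass was stained with 0.1% safranin and A492 measured. Biofilm growth % = 100×OD treated/OD DMSO control. Positive controls: tetracycline 2.81 μM.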

[7] = test system: Porphyromonas gingivalis; experiment: Antibacterial activity against Porphyromonas gingivalis ATCC 33277 assessed as growth inhibition at 1 uM measured after 24 hrs by WST-1 assay relative to control; assay type: functional; set-up: scale not given: the % may be the effect or the level left
In short: (§4)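 Log-phase P. gingivalis ATCC 33277 was grown anaerobically in hemin/menadione-supplemented BHI, 10^8 cells/well, and treated for 24 h (DMSO vehicle). […] Derivatives: six independent replicates; controls: 42 replicates.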

[8] = test system: Porphyromonas gingivalis; experiment: Antibacterial activity against Porphyromonas gingivalis ATCC 33277 assessed as growth inhibition at 10 uM measured after 24 hrs by WST-1 assay relative to control; assay type: functional; set-up: scale not given: the % may be the effect or the level left; in short: as §4
[9] = test system: Erythrocyte; experiment: Hemolytic activity in mouse RBC upto 100 uM incubated for 1 hr; assay type: toxicity, cell-based
In short: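 Murine red blood cells incubated with compound at 3.13 to 100 μM for 1 h at 37 °C. PBS only was the negative control; Triton X-100 (1% v/v) set 100% hemolysis.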

[10] = test system: Actinomyces naeslundii; experiment: Antibacterial activity against Actinomyces naeslundii ATCC 49340 assessed as growth inhibition at 100 uM measured after 24 hrs by WST-1 assay relative to control; assay type: functional; set-up: scale not given: the % may be the effect or the level left
In short: (§5)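 A. naeslundii ATCC 49340 (anaerobic) and S. sanguinis ATCC 10556 (aerobic) were grown in BHI with 5 μg/mL hemin and 1 μg/mL menadione to log phase, 10^8 cells/well. They were exposed to 1, 10 or 100 μM for 24 h, then WST-1 was added. […] Controls: DMSO, penicillin/streptomycin 1X.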

[11] = test system: Streptococcus sanguinis; experiment: Antibacterial activity against Streptococcus sanguinis ATCC 10556 assessed as growth inhibition at 100 uM measured after 24 hrs by WST-1 assay relative to control; assay type: functional; set-up: scale not given: the % may be the effect or the level left; in short: as §5
[12] = test system: Fusobacterium nucleatum; experiment: Antibacterial activity against Fusobacterium nucleatum ATCC 25586 assessed as growth inhibition at 100 uM measured after 24 hrs by WST-1 assay relative to control; assay type: functional; set-up: scale not given: the % may be the effect or the level left
In short: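 F. nucleatum ATCC 25586 was grown anaerobically in hemin/menadione-supplemented BHI to log phase, 10^8 cells/well. Treatment was 1, 10 or 100 μM for 24 h. WST-1 absorbance at 405 nm was read 30 min after reagent addition. % inhibition was calculated vs medium-only cultures, six independent replicates. Controls: DMSO, tetracycline 2.81 μM.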

[13] = test system: Porphyromonas gingivalis; experiment: Antibacterial activity against Porphyromonas gingivalis ATCC 33277 assessed as growth inhibition at 25 uM measured after 24 hrs by WST-1 assay relative to control; assay type: functional; set-up: scale not given: the % may be the effect or the level left; in short: as §4
[14] = test system: HEK293; experiment: Cytotoxicity against HEK293 cells assessed as cell survival rate upto 31.3 microg/ml measured after 24 hrs by resazurin dye based analysis; assay type: functional; conditions: Homo sapiens, dose <= 31.3 µg/ml; in short: as §2
[15] = Hemolytic activity in mouse RBC at 100 uM incubated for 1 hr; assay type: toxicity, cell-based, Erythrocyte; conditions: mouse red blood cells (erythrocytes), read-out: Activity
In short: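 Murine red blood cells were incubated 1 h at 37 °C with compounds at 3.13–100 μM. PBS served as the negative control and Triton X-100 (1% v/v) as the 100% hemolysis reference.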

[16] = test system: Porphyromonas gingivalis; experiment: Antibiofilm activity against Porphyromonas gingivalis ATCC 33277 assessed as inhibition of biofilm at 100 uM measured after 48 hrs by safranin staining relative to control; assay type: functional; set-up: scale not given: the % may be the effect or the level left; in short: as §3
[17] = test system: Porphyromonas gingivalis; experiment: Antibacterial activity against Porphyromonas gingivalis ATCC 33277 assessed as growth inhibition at 50 uM measured after 24 hrs by WST-1 assay relative to control; assay type: functional; set-up: scale not given: the % may be the effect or the level left; in short: as §4
[18] = Cytotoxicity against human OKF6 cells assessed as morphological change at 100 uM […]; assay type: toxicity, cell-based; conditions: okf6, 100 µM
In short: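 OKF6 oral keratinocytes were treated 24 h at 10 or 100 μM. Cell morphology and density were examined by microscopy across the entire well. Controls: medium, 1% DMSO, staurosporine 8 μM.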

[19] = test system: Porphyromonas gingivalis; experiment: Antibacterial activity against Porphyromonas gingivalis assessed as reduction of CFU at 10 uM incubated for 5 days measured by […]; assay type: functional, organism-based; conditions: time 5.0 day; in short: as §1
[20] = test system: Porphyromonas gingivalis; experiment: Antibacterial activity against Porphyromonas gingivalis at 100 uM incubated for 5 days measured by […] relative to control; assay type: functional; conditions: dose 10 µM; time 5 day; in the assay text read “10 uM” for “100 uM”; in short: as §1
[21] = Cytotoxicity against human OKF6 cells assessed as reduction in cell viability at 10 uM by Annexin V-FITC/PI staining based flow cytometric analysis relative to control; assay type: toxicity; conditions: okf6, 10 µM
In short: (§6)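 OKF6 keratinocytes were exposed 24 h to 10 or 100 μM. Apoptosis/necrosis was assessed by FITC-Annexin V staining and flow cytometry, ≥10,000 events per condition, in duplicate across two independent experiments. Controls: medium, 1% DMSO, staurosporine 8 μM.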

[22] = test system: Porphyromonas gingivalis; experiment: Antibiofilm activity against Porphyromonas gingivalis ATCC 33277 assessed as inhibition of biofilm at 50 uM measured after 48 hrs by safranin staining relative to control; assay type: functional; set-up: scale not given: the % may be the effect or the level left; in short: as §3
[23] = Cytotoxicity against human OKF6 cells assessed as reduction in cell viability at 100 uM by Annexin V-FITC/PI staining based flow cytometric analysis relative to control; assay type: toxicity; conditions: okf6, 100 µM; in short: as §6
[24] = test system: Porphyromonas gingivalis; experiment: Antibacterial activity against Porphyromonas gingivalis ATCC 33277 assessed as growth inhibition at 1 to 100 uM measured after 24 hrs by WST-1 assay relative to control; assay type: functional; set-up: scale not given: the % may be the effect or the level left; conditions: dose 1-100 µM; in short: as §4
[25] = test system: Porphyromonas gingivalis; experiment: Antibiofilm activity against Porphyromonas gingivalis ATCC 33277 assessed as inhibition of biofilm at 10 to 100 uM measured after 48 hrs by safranin staining relative to control; assay type: functional; set-up: scale not given: the % may be the effect or the level left; conditions: dose 10-100 µM; in short: as §3
[26] = test system: Porphyromonas gingivalis; experiment: Antibiofilm activity against Porphyromonas gingivalis ATCC 33277 assessed as inhibition of biofilm at 10 uM measured after 48 hrs by safranin staining relative to control; assay type: functional; set-up: scale not given: the % may be the effect or the level left; in short: as §3

In the case of `C[C@@H]1[C@H](O)[C@@H](C)/C=C/C=C/C=C/C=C/C=C/C=C/C=C/[C@H](O[C@@H]2O[C@H](C)[C@@H](O)[C@H](N)[C@@H]2O)C[C@@H]2O[C@](O)(C[C@@H](O)C[C@@H](O)[C@H](O)CC[C@@H](O)C[C@@H](O)CC(=O)O[C@H]1C)C[C@H](O)[C@H]2C(=O)O` [AMPHOTERICIN B], the hemolysis at 1 h, 27 microg/ml [1] is reported as 0%.
With `COc1ccc(Cc2cn(C)c3ccc([N+](=O)[O-])cc23)cc1C(=O)NS(=O)(=O)c1ccccc1F` the Activity [2] was 100%, the Activity [3] was >76% and the Activity [4] was 61%. The Activity [5] was 96% and the Activity [6] was 52%.
`CCn1cc(Cc2ccc(OC)c(C(=O)NS(=O)(=O)c3ccc([N+](=O)[O-])cc3)c2)c2cc([N+](=O)[O-])ccc21` gave an Activity [2] of 100%, an Activity [7] of 6% and an Activity [5] of 19%. It also gave an Activity [8] of 77%.
In the case of `CCCn1cc(Cc2ccc(OC)c(C(=O)NS(=O)(=O)c3ccccc3F)c2)c2cc([N+](=O)[O-])ccc21`, the Activity [9] is reported as “<= 25%”.
Molecule `COc1ccc(Cc2cn(C)c3ccc([N+](=O)[O-])cc23)cc1C(=O)NS(=O)(=O)c1c(F)cccc1F` has an Activity [2] of 100%, an Activity [10] of 40% and an Activity [4] of 61%. The Activity [11] was 40% and the Activity [12] was 76%.
In the case of `COc1cc(C(=O)NS(=O)(=O)c2ccccc2C)ccc1Cc1cn(C)c2ccc(NC(=O)OC3CCCC3)cc12` [ZAFIRLUKAST], the Activity [13] is reported as 74%, the Activity [14] is reported as “Not toxic” and the hemolysis at 1 h, 100 µM [15] is reported as 72%. The Activity [16] was 58% and the Activity [17] was 88%.
With `COc1ccc(Cc2cn(C)c3ccc([N+](=O)[O-])cc23)cc1C(=O)NS(=O)(=O)c1ccccc1Br` the Activity [2] was 100%, the Activity [3] was >76% and the Activity [4] was 61%. The Activity [18] was “Toxic”, the Activity [19] was “Active” and the Activity [5] was “Active”.
With `CCCCn1cc(Cc2ccc(OC)c(C(=O)NS(=O)(=O)c3ccc([N+](=O)[O-])cc3)c2)c2cc([N+](=O)[O-])ccc21` the Activity [20] was 71%, the Activity [21] was 63% and the Activity [22] was 63%. It also gave an Activity [23] of 23%, an Activity [2] of 100% and an Activity [16] of 57%. For the same molecule, the Activity [9] was “<= 15%”, the Activity [8] was 77% and the Activity [24] was 69%.
For `COc1ccc(Cc2cn(CC(C)C)c3ccc([N+](=O)[O-])cc23)cc1C(=O)NS(=O)(=O)c1ccc([N+](=O)[O-])cc1`, the Activity [2] was 100% and the Activity [4] was 73%.
With `CCCn1cc(Cc2ccc(OC)c(C(=O)NS(=O)(=O)c3ccc([N+](=O)[O-])cc3)c2)c2cc([N+](=O)[O-])ccc21` the Activity [2] was 100%, the Activity [9] was “<= 15%” and the Activity [8] was 77%. It also gave an Activity [24] of 60%.
`CN(C)[C@@H]1C(O)=C(C(N)=O)C(=O)[C@@]2(O)C(O)=C3C(=O)c4c(O)cccc4[C@@](C)(O)[C@H]3C[C@@H]12` [TETRACYCLINE] gave an Activity [16] of 57%.
`COc1ccc(Cc2cn(C)c3ccc([N+](=O)[O-])cc23)cc1C(=O)NS(=O)(=O)c1ccc([N+](=O)[O-])cc1` gave an Activity [2] of 100%, an Activity [25] of 86% and an Activity [7] of 0%. The Activity [5] was “Active” and the Activity [8] was 63%.
With `COc1ccc(Cc2cn(C)c3ccc([N+](=O)[O-])cc23)cc1C(=O)NS(=O)(=O)c1ccccc1Cl` the Activity [21] was 9%, the Activity [26] was 53% and the Activity [22] was 58%. For the same molecule, the Activity [23] was 5%, the Activity [2] was 100% and the Activity [3] was >76%. The Activity [4] was 61%, the Activity [18] was “Toxic” and the Activity [19] was “Active”. The Activity [5] was “Active” and the Activity [6] was 55%.
For `CCCCn1cc(Cc2ccc(OC)c(C(=O)NS(=O)(=O)c3ccccc3F)c2)c2cc([N+](=O)[O-])ccc21`, the Activity [9] was “<= 25%”.
